According to ChEMBL document CHEMBL1649075, “Synthesis and biological evaluation of (6- and 7-phenyl) coumarin derivatives as selective nonsteroidal inhibitors of 17β-hydroxysteroid dehydrogenase type 1” (J Med Chem, 2011):
Active and inactive are the calls of the source. The rule behind the calls is not given here.

Columns and labels:
[1] = system: 17β-HSD1 (Homo sapiens); test: Displacement of [3H]estrone human recombinant 17beta-HSD1 expressed in Escherichia coli BL21 (DE3)-RIL at 6 uM by scintillation counting in presence of NADPH
[2] = system: 17β-HSD1 (Homo sapiens); test: Displacement of [3H]estrone human recombinant 17beta-HSD1 expressed in Escherichia coli BL21 (DE3)-RIL at 0.6 uM by scintillation counting in presence of NADPH
[3] = system: 17β-HSD2 (Homo sapiens); test: Displacement of [3H]estradiol human recombinant 17beta-HSD2 expressed in Escherichia coli BL21 (DE3)-RIL at 0.6 uM by scintillation counting in presence of NAD+
[4] = system: 17β-HSD2 (Homo sapiens); test: Displacement of [3H]estradiol human recombinant 17beta-HSD2 expressed in Escherichia coli BL21 (DE3)-RIL at 6 uM by scintillation counting in presence of NAD+
[5] = target: Estrogen receptor beta (Homo sapiens) (UniProt Q92731); test: Displacement of [3H]estradiol from human recombinant ERbeta after 16 hrs by liquid scintillation counting relative to estradiol
Summary of the method: (§1)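 Recombinant human ERα or ERβ (0.9 nM) was incubated with 9 nM [2,4,6,7-³H]-E2 and test compound (10^-9 to 10^-5 M) at 4 °C, for 18 h per methods (16 h per table footnote). Nonspecific binding was set with 6 μM E2. Complexes were bound to hydroxyapatite in Tris pH 7.5, washed four times, and counted by liquid scintillation. Runs were in triplicate. RBA = IC50(E2)/IC50(compound) × 100.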

[6] = system: 17β-HSD2 (Homo sapiens); test: Displacement of [3H]estradiol human recombinant 17beta-HSD2 expressed in Escherichia coli BL21 (DE3)-RIL at 60 uM by scintillation counting in presence of NAD+
[7] = target: T1, Estrogen receptor (Homo sapiens) (UniProt P03372); test: Displacement of [3H]estradiol from human recombinant ERalpha after 16 hrs by liquid scintillation counting relative to estradiol
T1 sequence (whole entry): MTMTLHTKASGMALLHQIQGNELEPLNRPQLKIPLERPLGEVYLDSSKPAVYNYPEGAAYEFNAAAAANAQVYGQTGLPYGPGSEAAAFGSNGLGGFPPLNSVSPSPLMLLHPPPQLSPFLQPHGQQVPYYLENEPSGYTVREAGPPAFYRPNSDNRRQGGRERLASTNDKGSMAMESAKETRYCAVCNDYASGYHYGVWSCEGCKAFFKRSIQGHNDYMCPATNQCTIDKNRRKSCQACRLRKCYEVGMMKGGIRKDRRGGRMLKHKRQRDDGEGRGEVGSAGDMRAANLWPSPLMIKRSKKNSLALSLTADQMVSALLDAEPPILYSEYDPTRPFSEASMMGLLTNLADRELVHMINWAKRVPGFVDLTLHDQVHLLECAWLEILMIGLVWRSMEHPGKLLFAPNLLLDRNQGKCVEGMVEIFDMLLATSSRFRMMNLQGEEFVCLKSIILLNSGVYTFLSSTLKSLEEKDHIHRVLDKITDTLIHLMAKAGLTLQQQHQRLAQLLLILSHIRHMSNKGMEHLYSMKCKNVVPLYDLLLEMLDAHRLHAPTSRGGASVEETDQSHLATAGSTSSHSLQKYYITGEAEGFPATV
Summary of the method: as §1

Chain of Estrogen receptor beta (Homo sapiens) (Q92731 whole entry): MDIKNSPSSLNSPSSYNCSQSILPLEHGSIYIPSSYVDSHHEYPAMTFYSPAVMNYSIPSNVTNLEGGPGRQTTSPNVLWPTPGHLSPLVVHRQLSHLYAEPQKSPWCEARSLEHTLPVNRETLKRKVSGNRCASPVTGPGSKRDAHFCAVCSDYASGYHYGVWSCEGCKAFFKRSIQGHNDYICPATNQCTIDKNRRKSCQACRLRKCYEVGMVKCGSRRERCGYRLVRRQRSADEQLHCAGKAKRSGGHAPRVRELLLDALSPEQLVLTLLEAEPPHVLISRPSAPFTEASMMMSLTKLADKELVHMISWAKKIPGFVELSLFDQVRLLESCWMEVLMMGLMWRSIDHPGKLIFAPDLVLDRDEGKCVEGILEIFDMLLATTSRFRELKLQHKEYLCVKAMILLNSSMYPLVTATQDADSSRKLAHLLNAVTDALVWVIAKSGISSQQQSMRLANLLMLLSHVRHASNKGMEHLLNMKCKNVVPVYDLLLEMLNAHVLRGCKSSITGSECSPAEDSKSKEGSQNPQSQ

Compound | inhibition [1] | inhibition [2] | also measured
CCOC(=O)c1cc2ccc(-c3ccc(OC)cc3)cc2oc1=O | 1% | inactive | –
Cc1ccc(-c2ccc3oc(=O)ccc3c2)cc1 | inactive | inactive | –
COc1ccc(-c2ccc3ccc(=O)oc3c2)cc1 | 10% | inactive | –
CCOC(=O)c1cc2ccc(-c3ccc(Cl)cc3)cc2oc1=O | inactive | inactive | –
CCOC(=O)c1cc2cc(Br)ccc2oc1=O | inactive | inactive | –
CCOC(=O)c1cc2cc(-c3ccc(OC)cc3)ccc2oc1=O | 7% | inactive | –
COc1ccc2cc(C(C)=O)c(=O)oc2c1 | 25% | 23% | inhibition [3]: inactive; inhibition [4]: inactive
O=c1ccc2cc(Br)ccc2o1 | inactive | inactive | –
CCOC(=O)c1cc2cc(-c3ccccc3)ccc2oc1=O | 21% | inactive | –
COc1ccc(-c2ccc3oc(=O)c(C(C)=O)cc3c2)cc1 | inactive | inactive | –
CC(=O)c1cc2ccc(-c3ccc(F)cc3)cc2oc1=O | 13% | 6% | –
COc1ccc(-c2ccc3oc(=O)ccc3c2)cc1 | 26% | 7% | –
COc1ccc(-c2ccc3cc(C(C)=O)c(=O)oc3c2)cc1 | 86% | 48% | inhibition [3]: inactive; Activity [5]: inactive; inhibition [6]: inactive; Activity [7]: inactive; inhibition [4]: inactive
O=c1ccc2cc(-c3ccc(Cl)cc3)ccc2o1 | 10% | inactive | –
CCOC(=O)c1cc2ccc(OS(=O)(=O)C(F)(F)F)cc2oc1=O | inactive | inactive | –
Cc1ccc(-c2ccc3ccc(=O)oc3c2)cc1 | 29% | 10% | –
CC(=O)c1cc2cc(-c3ccc(F)cc3)ccc2oc1=O | 59% | 15% | –
CCOC(=O)c1cc2cc(-c3ccc(F)cc3)ccc2oc1=O | 21% | 21% | –

Compound | inhibition [1] | inhibition [2] | also measured
CC(=O)c1cc2cc(-c3ccccc3)ccc2oc1=O | inactive | inactive | –
CCOC(=O)c1cc2cc(-c3ccc(Cl)cc3)ccc2oc1=O | 14% | 10% | –
O=c1ccc2ccc(-c3ccccc3)cc2o1 | 10% | inactive | –
CC(=O)c1cc2ccc(-c3ccc(Cl)cc3)cc2oc1=O | 17% | 12% | –
O=c1ccc2ccc(-c3ccc(Cl)cc3)cc2o1 | 9% | inactive | –
O=c1ccc2cc(-c3ccccc3)ccc2o1 | 18% | inactive | –
CC(=O)c1cc2ccc(OS(=O)(=O)C(F)(F)F)cc2oc1=O | 100% | 60% | inhibition [3]: inactive; Activity [5]: inactive; Activity [7]: inactive; inhibition [4]: inactive
O=c1ccc2cc(-c3ccc(O)cc3)ccc2o1 | 30% | 4% | –
CCOC(=O)c1cc2cc(-c3ccc(C)cc3)ccc2oc1=O | 16% | 6% | –
CCOC(=O)c1cc2ccc(-c3ccccc3)cc2oc1=O | 7% | inactive | –
C[C@]12CC[C@H]3C(=CCc4cc(O)ccc43)[C@@H]1CCC2=O | – | – | RBA [5]: 1.4%; RBA [7]: 0.15%
CC(=O)c1cc2ccc(-c3ccc(C)cc3)cc2oc1=O | 72% | 40% | inhibition [6]: inactive; inhibition [4]: inactive
CC(=O)c1cc2cc(-c3ccc(Cl)cc3)ccc2oc1=O | inactive | inactive | –
CCOC(=O)c1cc2ccc(-c3ccc(C)cc3)cc2oc1=O | 9% | 11% | –
CC(=O)c1cc2cc(-c3ccc(C)cc3)ccc2oc1=O | inactive | inactive | –
O=c1ccc2ccc(-c3ccc(O)cc3)cc2o1 | 43% | inactive | –
CC(=O)c1cc2ccc(-c3ccc(O)cc3)cc2oc1=O | 100% | 76% | inhibition [3]: inactive; Activity [5]: inactive; inhibition [6]: inactive; Activity [7]: inactive; inhibition [4]: inactive
O=c1ccc2ccc(OS(=O)(=O)C(F)(F)F)cc2o1 | 9% | inactive | –
